Source: article PMC3569657 (EMBO Molecular Medicine, 2012)
“And” between values parts separate entries of the source, which are not always exact repeats. Equal entries are not always repeated. Where two headings read alike, the source gives them in different places. Peptide text beside a SMILES is read from it. * marks the point of attachment. Cbz = O=C(OCc1ccccc1)*; CH2F = FC*

Experiments:
[1] = molecular target: WT-I2PP2A/SET-GFP (Homo sapiens, UniProt Q01105); assay: anti-GFP pull-down from A549 cells, protein-bound endogenous lipids by LC/MS/MS; assay type: binding; conditions: for binding of WT-I2PP2A/SET to ceramide, fold: compared to the K209D-I2PP2A/SET (so in the source)
[2] = molecular target: Y122C-I2PP2A/SET-GFP (Homo sapiens, UniProt Q01105, Y135C); assay: as above; assay type: binding; conditions: compared to vector-transfected controls
[3] = test system: A549 cells; assay: Cell death by LDH release; assay type: cell-based, human; conditions: for effect of pre-treatment on FTY720-mediated cell death / growth suppression: A549 cells, FTY720 20 µM, OA 10 nM
How it was run: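 A549 cells were exposed to 20 µM test compound or vehicle for 24 h, and cell death was read as LDH released into the medium. Variants included pre-treatment with okadaic acid (10 nM), Z-VAD or necrostatin, and PP2A siRNA knockdown against scrambled siRNA (knockdown checked by Western blot). Another variant used HA-tagged PP2A overexpression, confirmed by Western blot, compared with controls.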

[4] = test system: H157 (K-Ras mutant) human lung cancer cells; assay: Cell death by LDH release; assay type: cell-based; conditions: FTY720 20 µM; for effect on FTY720-mediated cell death: LDH release
How it was run: (§1)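 Cell death was assessed in human lung cancer lines H157 (K-Ras mutant) and H827 (EGFR mutant) after exposure to test compound. Conditions compared with controls: RIPK1 inhibition by necrostatin, PP2A inhibition by okadaic acid, and siRNA knockdown of RIPK1 or PP2Ac.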

[5] = test system: serum LDH; assay: Total LDH released in serum of xenograft-bearing mice; assay type: in vivo, SCID mice; conditions: mice bearing A549/sh-control xenografts, 3 mg/kg/day oral
How it was run: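 Balb/c SCID mice bearing A549/sh-control, sh-I2PP2A/SET or reconstituted WT-I2PP2A/SET xenografts were dosed by daily oral gavage at 3 mg/kg for 18 days, with untreated mice as controls. Total serum LDH was measured by an external analytical lab.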

[6] = FTY720 and P-FTY720 in serum and tumours of LLC-allograft mice by LC/MS/MS; assay type: in vivo, mouse; conditions: oral FTY720 10 mg/kg
How it was run: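 Lewis lung adenocarcinoma allografts were grown in flanks of WT and SK-2−/− mice. Animals received oral test compound at 10 mg/kg. Parent compound and its phosphorylated form were quantified by LC/MS/MS in the tumours.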

[7] = FTY720 and P-FTY720 in tumour and serum of A549-xenograft mice by LC/MS/MS; assay type: in vivo, SCID mice; conditions: mice treated with oral FTY720 3 mg/kg/day
[8] = test system: c-Myc; assay: c-Myc expression in A549 cells by Western blotting; assay type: cell-based, human; conditions: compared to controls
How it was run: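 A549 cells were treated with test compound or its phosphorylated form alongside controls. c-Myc was detected by Western blotting with actin as loading control, and relative c-Myc levels were derived from band quantification.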

[9] = test system: MEFs obtained from caspase3/7−/− DKO, Bax/Bak−/− DKO or ATG5−/− KO mice; assay: MTT growth assay in knockout MEFs; assay type: cell-based, mouse; conditions: various concentrations
[10] = test system: H827 (EGFR mutant) human lung cancer cells; assay: Cell death by LDH release; assay type: cell-based; conditions: FTY720 20 µM
How it was run: as §1

[11] = molecular target: purified recombinant human I2PP2A/SET (Homo sapiens, UniProt Q01105); assay: SPR binding of purified human I2PP2A/SET to lipid vesicles
How it was run: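 SPR at 25°C. Sensor chip coated with vesicles of POPC:POPE:x (75:20:5, x = C18-ceramide or test compound) to about 6200 RU, against a POPC:POPE (80:20) control surface, and stabilised with 50 mM NaOH. Protein (I2PP2A/SET, or p47phox-PX control protein) in 20 mM HEPES pH 7.4, 0.16 M KCl was flowed at 5 µl/min. Triplicate sensorgrams per lipid were fitted individually for ka and kd, giving Kd = kd/ka.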

[12] = test system: RIPK1−/− MEFs; assay: Cell death in RIPK1−/− versus RIPK1+/+ MEFs; assay type: cell-based, mouse; conditions: FTY720 15 µM, RIPK1−/− compared to RIPK1+/+ MEFs
[13] = test system: P-PP2A (Y307), c-Myc, hTERT mRNA; assay: PP2A signalling markers in A549-xenograft tumours; assay type: in vivo, SCID mice; conditions: 3 mg/kg/day oral
[14] = test system: A549-xenograft-derived tumours; assay: A549-xenograft-derived tumour growth in SCID mice; assay type: in vivo, Balb/c SCID mice
How it was run: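 A549 cells, or A549 lines with control shRNA, I2PP2A/SET shRNA or shRNA plus WT-I2PP2A/SET re-expression, grown as flank xenografts in Balb/c SCID mice. Test compound was given by oral gavage at 3 mg/kg/day against vehicle-treated controls: 15 days (n = 12) for parental xenografts, 18 days for the shRNA lines. Tumour volume change was computed relative to untreated sh-control mice at Day 18. Tumours were also examined by electron microscopy for mitochondrial damage and cytoplasmic swelling.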

[15] = test system: WT MEFs; assay: MTT growth assay; assay type: cell-based; conditions: Mus musculus
[16] = test system: c-Myc-V5; assay: Ectopically expressed c-Myc-V5 in MEFs by Western blotting; assay type: cell-based, mouse
How it was run: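 V5-tagged c-Myc was ectopically expressed in WT, SK-1−/− and SK-2−/− mouse embryonic fibroblasts. Cells were exposed to test compound, and c-Myc was detected by Western blotting with actin as loading control. Relative c-Myc levels were derived from band quantification.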

[17] = molecular target: I2PP2A/SET (Homo sapiens, UniProt Q01105); assay type: binding; conditions: unlabeled competitor 10 µM; purified I2PP2A/SET
How it was run: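 Recombinant human I2PP2A/SET (His-tag vector), 1–2 µg, incubated with biotin alone or biotin-labelled test compound (1, 5 or 10 µM). Competition runs added unlabelled ceramide or the parent or phosphorylated compound, 10 µM each. Bound protein was captured by streptavidin/avidin column pull-down, and eluates were run on SDS–PAGE and immunoblotted with anti-I2PP2A/SET.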

[18] = test system: Lewis lung adenocarcinoma cell (LLC)-derived allografts; assay: Lewis lung adenocarcinoma allograft growth in WT and SK-2−/− mice; assay type: in vivo, mouse; conditions: 10 mg/kg/day oral, vs controls
How it was run: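 Lewis lung adenocarcinoma cells were implanted in flanks of WT (C57BL/6 background) and SK-2−/− mice. Animals were treated with oral test compound at 10 mg/kg or served as controls. Results are given as % change in tumour volume for each genotype against its controls at Day 13.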

[19] = test system: SK1−/− MEFs; assay: MTT growth assay; assay type: cell-based; conditions: Mus musculus
[20] = test system: PP2A; assay: PP2A activity assay on A549 cell extracts; assay type: cell-based, human; conditions: 10 µM FTY720, compared to vehicle-treated controls
How it was run: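 PP2A phosphatase activity was measured in extracts of A549, A549/shI2PP2A and A549/shI2PP2A re-expressing WT-I2PP2A/SET (about 60% reconstitution). Cells were grown with or without 10 µM test compound. In a related set, PP2A siRNA knockdown in A549 cells was compared with scrambled-siRNA controls.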

[21] = test system: A549 cells; assay: Annexin V/7-AAD flow cytometry; assay type: cell-based, human; conditions: compared to controls
[22] = test system: SK2−/− MEFs; assay: MTT growth assay; assay type: cell-based; conditions: Mus musculus
[23] = test system: ATG5−/− MEFs; assay: Caspase 3 activity assay, taxol-induced apoptosis; assay type: cell-based, mouse; conditions: 80 nM and 24 h, compared to WT MEFs

Sequence of WT-I2PP2A/SET-GFP (Q01105 1-277 isoform Q01105-2): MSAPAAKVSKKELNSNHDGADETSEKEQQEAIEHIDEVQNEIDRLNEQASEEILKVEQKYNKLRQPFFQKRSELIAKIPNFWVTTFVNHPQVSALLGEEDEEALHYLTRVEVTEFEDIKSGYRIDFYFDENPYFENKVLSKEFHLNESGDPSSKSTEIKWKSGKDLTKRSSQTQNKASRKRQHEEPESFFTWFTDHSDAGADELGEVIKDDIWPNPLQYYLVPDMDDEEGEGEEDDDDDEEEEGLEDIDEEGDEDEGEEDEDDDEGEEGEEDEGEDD
Sequence of purified recombinant human I2PP2A/SET (Q01105 1-277 isoform Q01105-2): as above
Sequence of I2PP2A/SET (Q01105 1-277 isoform Q01105-2): as above
Sequence of Y122C-I2PP2A/SET-GFP (Q01105 1-277 isoform Q01105-2 Y122C): as the sequence (Q01105 1-277 isoform Q01105-2) above, with Y122C counted along it

CCCCCCCCCCCCC/C=C/[C@@H](O)[C@H](CO)NC(=O)CCCCCCCCCCCCCCCCCCCCCCC [C24]
binding of WT-I2PP2A/SET to ceramide, fold [1]: 2.1 fold

CCCCCCCCCCCCC/C=C/[C@@H](O)[C@H](CO)NC(=O)CCCCCCCCCCCCCCCCCCCCC [C22]
binding of WT-I2PP2A/SET to ceramide, fold [1]: 2.6 fold

CCCCCCCCCCCCC/C=C/[C@@H](O)[C@H](CO)NC(=O)CCCCCCCCCCCCCCCCCCCCCCCCC [C26]
binding of WT-I2PP2A/SET to ceramide, fold [1]: 2.5 fold | increased binding of Y122C-I2PP2A/SET to ceramide, fold [2]: ~2.4 fold

CC(NC(=O)C(NC(=O)OCc1ccccc1)C(C)C)C(=O)NC(CC(=O)O)C(=O)CF (stereo not drawn) [Z-VAD] (Cbz-Val-Ala-Asp-CH2F; configuration not given here)
effect of pre-treatment on FTY720-mediated cell death / growth suppression ([3]; LDH release): had no effect

CCCCCCCCCCCCC/C=C/[C@@H](O)[C@H](CO)NC(=O)CCCCCCCCCCCCCCCCCCC [C20]
binding of WT-I2PP2A/SET to ceramide, fold [1]: 1.9 fold

C=C1[C@@H](O)[C@@H]2O[C@]3(CC[C@H](/C=C/[C@@H](C)[C@@H]4CC(C)=C[C@@]5(O[C@H](C[C@@](C)(O)C(=O)O)CC[C@H]5O)O4)O3)CC[C@H]2O[C@@H]1[C@@H](O)C[C@H](C)[C@H]1O[C@@]2(CCCCO2)CC[C@H]1C [okadaic acid]
effect on FTY720-mediated cell death [4]: prevented FTY720-mediated cell death

CCCCCCCCc1ccc(CCC(N)(CO)CO)cc1 [FTY720, 2-amino-2-[2-(4-octylphenyl)ethyl]propane-1,3-diol]
cell death ([3]; 20 µM, 24 h, LDH release): significantly induced cell death | increase of FTY720-mediated cell death on overexpression of PP2A-HA ([3]; compared to controls): ~40% | serum LDH [5]: increased serum LDH | accumulation in tumours grown in WT and SK-2−/− mice [6]: comparable | accumulation in A549-xenograft-derived tumours [7]: 0.2 pmol/nmol Pi | accumulation in serum [7]: ~100 pmol/mL | c-Myc levels [8]: decreased c-Myc levels | effect of genetic loss of caspases3/7, Bax/Bak or ATG5 on FTY720-induced cell death [9]: no protective effect | PP2A-dependent necroptosis [10]: detected | Kd ([11]; Protein Kd, liposomes POPC:POPE:x (75:20:5), control POPC:POPE (80:20), 1 µM I2PP2A, 20 mM HEPES pH 7.4, 160 mM KCl): ~11 nM and 11 nM | cell death on genetic loss of RIPK1 [12]: almost completely abrogated cell death | c-Myc and hTERT mRNA in tumours ([13]; IHC or Western blotting, Q-PCR): decreased | inactive P-PP2A (Y307) in tumours ([13]; IHC, without affecting total PP2A): decreased | tumour suppression in A549/sh-I2PP2A/SET xenografts expressing WT-I2PP2A/SET ([14]; 3 mg/kg/day oral): restored tumour suppressor effects | tumour suppression in response to I2PP2A/SET knockdown (A549/sh-I2PP2A/SET xenografts) ([14]; 3 mg/kg/day oral): no additional effects | growth of A549-xenograft-derived tumours ([14]; 3 mg/kg/day oral for 15 days, n = 12, p < 0.05 vs controls): inhibited the growth | inhibition of growth of A549/control-derived xenografts ([14]; 3 mg/kg/day oral, 18 days, vs vehicle-treated controls): ~80% | tumours with damaged/swollen mitochondria (TEM) ([14]; oral FTY720, n = 20): ~40% | IC50 [15]: ~10000 nM | PP2A-dependent necroptosis [4]: detected | reduced c-Myc expression ([16]; SK-1−/− MEFs): 70% | reduced c-Myc expression ([16]; SK-2−/− MEFs): 55% | reduced c-Myc expression ([16]; WT MEFs): 80% | competition with B-FTY720-I2PP2A/SET binding [17]: competed significantly | inhibition of tumour growth ([18]; SK-2−/− mice): ~47% | inhibition of tumour growth ([18]; WT mice): ~60% | IC50 [19]: ~10000 nM | PP2A activity [20]: enhanced PP2A activity | Annexin V/7-AAD positive cell populations [21]: increased | IC50 [22]: ~10000 nM

CCCCCCCCCCCCC/C=C/[C@@H](O)[C@@H](N)CO [sphingosine]
binding of endogenous sphingosine ([1]; LC/MS/MS after pull-down): bind

CCCCCCCCCCCCC/C=C/[C@@H](O)[C@H](CO)NC(=O)CCCCCCCCCCCCCCCCC [C18-ceramide]
Kd ([11]; read-out: Protein Kd, liposomes POPC:POPE:x (75:20:5), control POPC:POPE (80:20), 1 µM I2PP2A, 20 mM HEPES pH 7.4, 160 mM KCl): ~11 nM and 11 nM | competition with B-FTY720-I2PP2A/SET binding [17]: competed significantly

CCCCCCCCc1ccc(CC[C@](N)(CO)COP(=O)(O)O)cc1 [P-FTY720]
accumulation in serum on loss of SK-2 ([6]; SK-2−/− mice): almost completely abrogated | accumulation in A549-xenograft-derived tumours [7]: 0.05 pmol/nmol Pi | accumulation in serum [7]: ~400 pmol/mL | Protein Kd ([11]; liposomes POPC:POPE:x (75:20:5), control POPC:POPE (80:20), 1 µM I2PP2A, 20 mM HEPES pH 7.4, 160 mM KCl): below the detection limit

CC(=O)O[C@H]1C(=O)[C@@]2(C)[C@H]([C@H](OC(=O)c3ccccc3)[C@]3(O)C[C@H](OC(=O)[C@H](O)[C@@H](NC(=O)c4ccccc4)c4ccccc4)C(C)=C1C3(C)C)[C@]1(OC(C)=O)CO[C@@H]1C[C@@H]2O [taxol]
caspase 3 activity (apoptosis) [23]: increased caspase 3 activity

CN1C(=O)C(Cc2c[nH]c3ccccc23)NC1=S (centres unmarked) [necrostatin]
effect of pre-treatment on FTY720-mediated cell death / growth suppression ([3]; LDH release): significantly prevented | effect on FTY720-mediated cell death [4]: prevented FTY720-mediated cell death
